How the values were obtained:
[1] = molecular target: Mu-type opioid receptor (Homo sapiens) (UniProt P35372); assay: Agonist activity at recombinant human MOR expressed in CHO cell membranes after 60 mins by [35S]GTPgammaS binding assay; type: functional
In short: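 [35S]GTPγS binding stimulated by ligand in membranes from CHO cells stably expressing human MOR. Values are mean ± SEM of at least three independent experiments.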

Mus musculus = assay: Potency index, ratio of moprhine ED50 for antinociceptive activity in sc dosed […] mouse to compound ED50 for antinociceptive activity in sc dosed CD1 mouse; type: functional
[2] = molecular target: Mu-type opioid receptor (Homo sapiens) (UniProt P35372); assay: Displacement of [3H]-DAMGO from recombinant human MOR expressed in CHO cell membranes after 60 mins by liquid scintillation counting
In short: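 Competition binding on membranes from CHO cells stably transfected with recombinant human MOR. Affinity is reported as Ki. Values are mean ± SEM of at least three independent experiments.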

Homo sapiens = species on record: Homo sapiens; assay: Selectivity ratio of Ki for recombinant human DOR expressed in CHO cell membranes to Ki for recombinant human MOR expressed in CHO cell membranes; type: cell-based

Mu-type opioid receptor (Homo sapiens), sequence (P35372 whole entry): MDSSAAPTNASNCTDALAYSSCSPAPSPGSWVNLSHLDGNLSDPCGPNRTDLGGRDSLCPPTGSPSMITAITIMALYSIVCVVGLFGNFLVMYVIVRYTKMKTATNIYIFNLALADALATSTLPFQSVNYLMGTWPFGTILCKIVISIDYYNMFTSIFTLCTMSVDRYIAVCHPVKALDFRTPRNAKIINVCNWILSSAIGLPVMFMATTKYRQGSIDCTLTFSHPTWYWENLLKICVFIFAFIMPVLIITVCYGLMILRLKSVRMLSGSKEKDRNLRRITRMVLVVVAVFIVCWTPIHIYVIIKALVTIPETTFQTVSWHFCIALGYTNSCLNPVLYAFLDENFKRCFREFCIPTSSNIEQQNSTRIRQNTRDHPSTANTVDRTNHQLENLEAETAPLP

Structure (SMILES) | Activity [1] | Ratio ED50 (Mus musculus) | inhibition [2] | Ratio Ki (Homo sapiens)
CN1CC[C@]23c4c5ccc(O)c4O[C@H]2C(=O)CC[C@@]3(OCc2ccccc2)[C@H]1C5 | Dose-dependent effect | <=1020 | Dose-dependent effect | 
CN1CC[C@]23c4c5ccc(O)c4O[C@H]2CCC[C@@]3(OCc2ccccc2)[C@H]1C5 | Dose-dependent effect | <=1020 | Dose-dependent effect | 21
CN1CC[C@]23c4c5ccc(O)c4O[C@H]2CCC[C@@]3(O)[C@H]1C5 | Dose-dependent effect | <=1020 | Dose-dependent effect | 
CO[C@@]12CCC[C@@H]3Oc4c(O)ccc5c4[C@@]31CCN(C)[C@@H]2C5 | Dose-dependent effect | <=1020 | Dose-dependent effect | 
CO[C@@]12CCC[C@]3(C)Oc4c(O)ccc5c4[C@@]31CCN(C)[C@@H]2C5 |  | <=1020 |  | 
CO[C@@]12CCC(=O)[C@@H]3Oc4c(O)ccc5c4[C@@]31CCN(C)[C@@H]2C5 | Dose-dependent effect | <=1020 | Dose-dependent effect | 
CO[C@@]12CCC(=O)[C@]3(C)Oc4c(O)ccc5c4[C@@]31CCN(C)[C@@H]2C5 | Dose-dependent effect | <=1020 | Dose-dependent effect | 

Reference: ChEMBL document CHEMBL4028881, “Synthesis, Pharmacology, and Molecular Docking Studies on 6-Desoxo-N-methylmorphinans as Potent μ-Opioid Receptor Agonists” (J Med Chem, 2017)
